SMARCA2 activ: SMARCA2 function activation, primary screen; MG213 cells, MMTV-luciferase reporter, dexamethasone, overnight; activation, % at 9.1 µM; 1% of 370,000 active; AID 652017; in the data active = activation above about 7.8%;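 also: 0% = vehicle wells and 100% = reference activator wells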
MC4R barr agon: activates human MC4R beta-arrestin recruitment | P32245 | U2OS MC4R beta-arrestin complementation, luminescence; percent of melanotan II response, DMSO zero | activation, % at 8.9 µM | 0.98% of 360,000 active;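 active = activation above a per-plate cutoff, the mean activation of sample wells on that plate plus 3 SD, cut at about 8% in these data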
Target sequence (P32245 whole entry, looked up): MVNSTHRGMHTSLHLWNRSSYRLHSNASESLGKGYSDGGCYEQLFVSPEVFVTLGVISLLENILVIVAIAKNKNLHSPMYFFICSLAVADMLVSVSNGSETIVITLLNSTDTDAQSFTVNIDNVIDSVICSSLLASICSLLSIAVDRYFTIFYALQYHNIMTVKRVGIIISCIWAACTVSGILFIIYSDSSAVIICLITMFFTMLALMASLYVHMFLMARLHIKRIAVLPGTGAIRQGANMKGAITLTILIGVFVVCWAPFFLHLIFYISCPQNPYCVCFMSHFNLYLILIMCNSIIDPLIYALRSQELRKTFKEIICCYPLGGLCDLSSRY
MC4R antag cAMP: antagonists of human melanocortin 4 receptor (MC4R) | P32245 | MC4R-expressing cells, MTII-stimulated cAMP, LANCE TR-FRET | inhibition, % at 6.5 µM | 0.48% of 360,000 active;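 active = inhibition above its plate's cutoff, the mean of tested wells on that plate plus 3 SD, cut at about 29% in these data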;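 also: 0% = Melanotan II alone and 100% = Melanotan II plus saturating MCL0020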
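System: U2OS-MC4R stable cell line; Technique: Eu-cAMP/anti-cAMP TR-FRET, emission 671 nm; Repeats: single well per compound; Also added: Melanotan II; Dosing: one concentration, 6.5 µM nominal; Schedule: 30-min compound, 1-h challenge, 1-h detection, room temperature.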
F508del corr: correctors of CFTR F508del function in bronchial epithelial cells; CFBE cells, YFP halide quenching; stimulated with forskolin plus potentiator P3; % fluorescence drop versus neutral controls; activity (quench increase), % at 7.58 µM; 0.36% of 350,000 active;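 active = mean added fluorescence quench of at least 8% versus neutral control, with both replicates also reaching 8%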;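 also: cells transiently co-express mutant CFTR-F508del with the halide-sensitive YFP; corrector assay measuring rescue of mutant channel to the surface after 24 h compound exposure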
SMARCA2 act conf: SMARCA2 activation, confirmation screen. shares compounds with SMARCA2 activ. MG213 cells, MMTV-luciferase with dexamethasone, luminescence, overnight; MG213 cells expressing E1A, Rb sequestered; DMSO wells 0%, reference activator 100%. activation, % at 9.1 µM. 30% of 3,500 active. AID 652260;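 active = activation above its plate's cutoff, the mean activation of tested wells plus 3 SD, cut at about 7.9% in these data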
VP16 Luc act: GAL4-VP16 reporter activation counter-screen; shares compounds with SMARCA2 activ; HEK293 GAL4-VP16 pG5luc reporter, luciferase luminescence; scaled: DMSO wells 0%, SAHA wells 100%; activation, % at 9.1 µM; 41% of 3,500 active; AID 686939;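 active = activation above the solvent-only control well mean plus 3 SD, averaged across control plates, cut at about 5.2% in these data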
* hit, by the source's call; · = not tested or not shown. Only some compounds are listed: those with a hit (about 2.1% of all), similar ones and a draw of the others.

SMILES | SMARCA2 activ | MC4R barr agon | MC4R antag cAMP | F508del corr | SMARCA2 act conf | VP16 Luc act
O=C(Nc1cccc2ncccc12)c1ccc([N+](=O)[O-])o1 | 15* | -1 | 15 | -2 | 8.4* | 1
CCOc1ccccc1NC(=O)CSc1nc2ccccc2nc1N1CCCC1 | 8.3* | 2 | 3 | 1 | -3 | 0
CCc1cc(=O)oc2cc(OCC(=O)NCCCN3CCOCC3)c(Cl)cc12 | 8.4* | -1 | 7 | -3 | -1 | -1
Cc1ccc(-c2nn3c(C)nnc3s2)cc1NC(=O)c1ccc(-c2ccc(Cl)cc2Cl)o1 | -4 | 1 | 6 | · | · | ·
O=C(C[C@@H]1CC[C@H]2[C@@H](COC[C@H](O)CN2C(=O)Nc2ccc(Cl)c(Cl)c2)O1)NCc1ccc(Cl)c(Cl)c1 | · | · | · | 5 | · | ·
Cc1noc(C)c1S(=O)(=O)Nc1ccc2c(c1)C(=O)N([C@@H](C)CO)C[C@@H](C)[C@@H](CN(C)C(=O)Nc1ccc(C(F)(F)F)cc1)O2 | · | · | · | 0 | · | ·
CC(C)(C)c1ccc(C(=O)NCC(=O)NCc2ccccn2)cc1 | 8.4* | -2 | -6 | -4 | 1 | 2
CN(Cc1ccccc1)S(=O)(=O)c1ccc2[nH]c(=O)ccc2c1 | 8.7* | -1 | 4 | -1 | -1 | 2
Cc1c(CCOC(=O)C2C3CC4CC(C3)CC2C4)sc[n+]1CC(=O)c1ccc(Br)cc1 (configuration not stated) | 2 | 7 | 0 | 3 | · | ·
O=C(NC(=S)Nc1cccc(O)c1)C1CCCCC1 | 8.2* | 0 | 11 | 3 | 3 | 6.2*
CCCCn1nnnc1C1c2ccccc2OCC(=O)N1Cc1ccc2c(c1)OCO2 (configuration not stated) | -3 | · | · | · | · | ·
CC1CCC/C(=N\NC(=O)Nc2ccccc2)C1 (configuration not stated) | 0 | -1 | 23 | 0 | · | ·
CCCN(CCC)CCCNC(=S)Nc1ccc2nc(N3CCN(C)CC3)cc(C)c2c1 | 10* | -1 | 1 | -3 | 8.3* | 1
CNC(=S)Nc1sc2c(c1C(=O)OC)CCC2 | 9.1* | -1 | 6 | 1 | 0 | 0
Cc1ccc(CC(=O)O/N=C(\N)c2ccccn2)cc1 | 8.9* | -2 | 4 | 2 | 9.7* | 8.4*
C[C@@H]1CCCCO[C@@H](CN(C)S(=O)(=O)c2cccs2)[C@H](C)CN([C@H](C)CO)C(=O)c2cc(NC(=O)Nc3ccc(C(F)(F)F)cc3)ccc2O1 | · | · | · | 5 | · | ·
O=C(N/N=C/c1ccc(OCc2ccc(F)cc2)cc1)c1ccccc1 | -1 | 5 | -1 | -1 | · | ·
CN1CCN(C(=O)c2cn(C)c3ccc(S(=O)(=O)N(C)C4CCCCC4)cc3c2=O)CC1 | 8.5* | 0 | -1 | -2 | -2 | 2
CC1(C(=O)OCC(=O)Nc2ccc3ccccc3c2)CC1(Cl)Cl (configuration not stated) | 8.5* | 4 | -3 | -2 | 6 | 6.3*
COc1ccc(OC)c(/C=C2\SC(N3CCCCC3)=NC2=O)c1 | 8.0* | -2 | 1 | 3 | 3 | 4
CCOC(=O)c1csc(Nc2nc3ccc(F)cc3s2)n1 | 11* | -2 | 6 | · | -15 | 20*
C=CCNC(=O)c1c(Cl)cnn1-c1ccc(C)cc1 | 12* | -1 | 2 | 1 | 6 | 5.4*
Cc1cnc(NC(=O)CCCc2nc3ccccc3s2)s1 | 27* | 0 | 2 | · | 29* | -1
O=C(CNS(=O)(=O)c1ccccc1)OCC(=O)c1ccc(OC(=O)c2ccccc2)cc1 | 8.7* | 2 | 6 | · | 18* | 2
COc1ccc(/C=N\NC(=O)c2ccccc2)cc1COc1ccc(F)cc1 | 0 | -4 | 2 | -1 | · | ·
SMILES | SMARCA2 activ | MC4R barr agon | MC4R antag cAMP | F508del corr | SMARCA2 act conf | VP16 Luc act
CSc1ccccc1C(=O)Nc1cc(C)cc(C)c1 | 9.3* | 0 | 2 | · | 5 | 1
O=C(Nc1cccc(-c2ccc(N3CCOCC3)nn2)c1)c1ccccc1Cl | 11* | -5 | 10 | -1 | 14* | 10*
CCN(CC)CCNc1ccc(CO)c2oc3cc(Cl)ccc3c(=O)c12 | 18* | 0 | 0 | 9.0* | 29* | 1
Cc1ccc(C(=O)Nc2nnc(SCC(=O)N3CCCc4ccccc43)s2)cc1 | 9.3* | -1 | 6 | -3 | 4 | 8.4*
O=C(N[C@H]1CC[C@@H](CCn2cc(C3(O)CCCC3)nn2)O[C@H]1CO)C1CCOCC1 | · | · | · | 2 | · | ·
COc1ccc2nc3ccccc3[n+]([O-])c2c1 | 8.4* | -1 | -22 | -2 | 6 | 6.2*
Cc1ccc(S(=O)(=O)N(C)C[C@H]2Oc3ccc(NC(=O)NC4CCCCC4)cc3C(=O)N([C@@H](C)CO)C[C@@H]2C)cc1 | · | · | · | 1 | · | ·
O=C1OC(/C(=C\Nc2ccc(F)cc2F)[N+](=O)[O-])c2ccccc21 (configuration not stated) | 13* | -1 | 4 | 0 | 3 | 2
O=C(Nc1nnc(SCC(=O)N2CCCc3ccccc32)s1)c1cccc2ccccc12 | -3 | 1 | 1 | · | · | ·
O=C(CC1(O)C(=O)Nc2cc(Cl)cc(Cl)c21)c1ccncc1 (configuration not stated) | 11* | 1 | 4 | · | 0 | 0
N/C(=N\OC(=O)c1cccs1)c1ccccc1 | 18* | 0 | -4 | -2 | 12* | 6.8*
O=C(O)C[C@H]1CC[C@@H](NC(=O)Nc2cc(F)ccc2F)[C@@H](CO)O1 | · | · | · | -1 | · | ·
COc1ccc(-c2cc(C#N)nc(NN)n2)cc1 | 0 | 0 | -1 | -2 | · | ·
O=C1NC(c2ccccc2Br)=N/C1=C\c1ccco1 | 14* | 0 | -12 | 0 | 9.6* | 7.3*
CCCCC(=O)Nc1cccc(NC(=S)NC(=O)Cc2ccccc2)c1 | -2 | 1 | -10 | · | · | ·
CC(=O)N=C(N)Sc1nc2ccccc2[nH]1 | 9.7* | -2 | 5 | · | 6 | 9.2*
COc1cc(OC)cc(C(=O)Nc2nc3ccccc3[nH]2)c1 | 0 | 1 | 14 | · | · | ·
Cc1ccc(-c2cnc3c(c2)C(=O)N([C@@H](C)CO)C[C@H](C)[C@H](CN(C)CC2CCOCC2)O3)cc1 | · | · | · | 2 | · | ·
Cc1ccc(NCc2ccco2)cc1C | 3 | -3 | -2 | -3 | · | ·
O=C(C[C@H]1CC[C@@H]2[C@H](COC[C@H](O)CN2C(=O)c2ccccc2F)O1)N1CCN(c2ccccc2)CC1 | · | · | · | 5 | · | ·
O=C(N/N=C/c1cc2ccccc2[nH]1)c1ccccc1Cl | 8.2* | -2 | 2 | 1 | -2 | 0
COc1cc(C(=O)Nc2nc3ccccc3[nH]2)ccc1OC(F)F | 4 | 0 | 0 | 2 | · | ·
CCCCC(=O)Nc1ccc2c(c1)nc1n2CCSC1 | 8.1* | -4 | 2 | · | 8.0* | 5.8*
c1ccc(C2=Nn3c(nnc3-c3cc(-c4ccccc4)n[nH]3)SC2)cc1 | -1 | 1 | -8 | · | · | ·
